Tested on: HEK-293T
Assay: Multiplex assay against HEK293T
Type: toxicity, cell-based
Conditions: human
How it was run: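 Live cells were stained at seeding with Hoechst33342, BioTracker Green Microtubule Cytoskeleton Dye, MitoTracker Red and Annexin V Alexa Fluor 680, then imaged on a CQ1 microscope at 37°C and 5% CO2 after compound addition. CellPathfinder machine-learning gating split cells into Hoechst high-intensity objects or normal cells. Normal cells were split into healthy, pyknosed or fragmented nuclei, and pyknosed cells into mitotic or apoptotic. Tubulin, mitochondrial-mass and membrane-permeability phenotypes are per cents of healthy-nucleus cells.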

[1] = 12 h, 1 µM, compound concentration 1 uM, replicate 1
[2] = 12 h, 1 µM, compound concentration 1 uM, replicate 2
[3] = 12 h, 10 µM, compound concentration 10 uM, replicate 1
[4] = 12 h, 10 µM, compound concentration 10 uM, replicate 2
[5] = 24 h, 1 µM, compound concentration 1 uM, replicate 1
[6] = 24 h, 1 µM, compound concentration 1 uM, replicate 2
[7] = 24 h, 10 µM, compound concentration 10 uM, replicate 1
[8] = 24 h, 10 µM, compound concentration 10 uM, replicate 2
[9] = 48 h, 1 µM, compound concentration 1 uM, replicate 1
[10] = 48 h, 1 µM, compound concentration 1 uM, replicate 2
[11] = 48 h, 10 µM, compound concentration 10 uM, replicate 1
[12] = 48 h, 10 µM, compound concentration 10 uM, replicate 2

SMILES: Cc1ccc(/C(=C\CN2CCCC2)c2ccccn2)cc1 [TRIPROLIDINE]
- Population Apoptotic (%) [1]: 34%
- Population Fragmented Nuclei (%) [1]: 6%
- Population Healthy Nuclei (%) [1]: 83%
- Population Hoechst High Intensity Objects (%) [1]: 7%
- Population Membrane Permeable-Phenotype (%) [1]: 0%
- Population Mitochondria Different-Phenotype (%) [1]: 45%
- Population Mitotic Cells (%) [1]: 65%
- Population Normal (%) [1]: 92%
- Population Pyknosed Nuclei (%) [1]: 9%
- Population Tubulin-Different-Phenotype (%) [1]: 24%
- Total Cell Count [1]: 424
- Population Apoptotic (%) [2]: 50%
- Population Fragmented Nuclei (%) [2]: 3%
- Population Healthy Nuclei (%) [2]: 84%
- Population Hoechst High Intensity Objects (%) [2]: 5%
- Population Mitochondria Different-Phenotype (%) [2]: 55%
- Population Mitotic Cells (%) [2]: 50%
- Population Normal (%) [2]: 94%
- Population Pyknosed Nuclei (%) [2]: 11%
- Population Tubulin-Different-Phenotype (%) [2]: 17%
- Total Cell Count [2]: 446
- Population Apoptotic (%) [3]: 44%
- Population Fragmented Nuclei (%) [3]: 10%
- Population Healthy Nuclei (%) [3]: 72%
- Population Hoechst High Intensity Objects (%) [3]: 15%
- Population Membrane Permeable-Phenotype (%) [3]: 0%
- Population Mitochondria Different-Phenotype (%) [3]: 67%
- Population Mitotic Cells (%) [3]: 56%
- Population Normal (%) [3]: 84%
- Population Pyknosed Nuclei (%) [3]: 16%
- Population Tubulin-Different-Phenotype (%) [3]: 53%
- Total Cell Count [3]: 368
- Population Fragmented Nuclei (%) [4]: 6%
- Population Healthy Nuclei (%) [4]: 77%
- Population Hoechst High Intensity Objects (%) [4]: 8%
- Population Mitochondria Different-Phenotype (%) [4]: 74%
- Population Normal (%) [4]: 91%
- Population Pyknosed Nuclei (%) [4]: 15%
- Population Tubulin-Different-Phenotype (%) [4]: 45%
- Total Cell Count [4]: 344
- Population Apoptotic (%) [5]: 30%
- Population Fragmented Nuclei (%) [5]: 10%
- Population Healthy Nuclei (%) [5]: 78%
- Population Hoechst High Intensity Objects (%) [5]: 3%
- Population Membrane Permeable-Phenotype (%) [5]: 0%
- Population Mitochondria Different-Phenotype (%) [5]: 27%
- Population Mitotic Cells (%) [5]: 70%
- Population Normal (%) [5]: 96%
- Population Pyknosed Nuclei (%) [5]: 10%
- Population Tubulin-Different-Phenotype (%) [5]: 18%
- Total Cell Count [5]: 574
- Population Fragmented Nuclei (%) [6]: 9%
- Population Healthy Nuclei (%) [6]: 82%
- Population Hoechst High Intensity Objects (%) [6]: 7%
- Population Mitochondria Different-Phenotype (%) [6]: 34%
- Population Mitotic Cells (%) [6]: 69%
- Population Normal (%) [6]: 92%
- Population Pyknosed Nuclei (%) [6]: 7%
- Population Tubulin-Different-Phenotype (%) [6]: 9%
- Total Cell Count [6]: 541
- Population Apoptotic (%) [7]: 36%
- Population Fragmented Nuclei (%) [7]: 8%
- Population Healthy Nuclei (%) [7]: 78%
- Population Hoechst High Intensity Objects (%) [7]: 9%
- Population Membrane Permeable-Phenotype (%) [7]: 0%
- Population Mitochondria Different-Phenotype (%) [7]: 55%
- Population Mitotic Cells (%) [7]: 63%
- Population Normal (%) [7]: 90%
- Population Pyknosed Nuclei (%) [7]: 13%
- Population Tubulin-Different-Phenotype (%) [7]: 43%
- Total Cell Count [7]: 490
- Population Apoptotic (%) [8]: 27%
- Population Fragmented Nuclei (%) [8]: 9%
- Population Healthy Nuclei (%) [8]: 80%
- Population Hoechst High Intensity Objects (%) [8]: 4%
- Population Mitochondria Different-Phenotype (%) [8]: 54%
- Population Mitotic Cells (%) [8]: 72%
- Population Normal (%) [8]: 95%
- Population Pyknosed Nuclei (%) [8]: 10%
- Population Tubulin-Different-Phenotype (%) [8]: 26%
- Total Cell Count [8]: 464
- Population Apoptotic (%) [9]: 16%
- Population Fragmented Nuclei (%) [9]: 14%
- Population Healthy Nuclei (%) [9]: 79%
- Population Hoechst High Intensity Objects (%) [9]: 1%
- Population Membrane Permeable-Phenotype (%) [9]: 2%
- Population Mitochondria Different-Phenotype (%) [9]: 17%
- Population Mitotic Cells (%) [9]: 83%
- Population Normal (%) [9]: 98%
- Population Pyknosed Nuclei (%) [9]: 6%
- Population Tubulin-Different-Phenotype (%) [9]: 11%
- Total Cell Count [9]: 950
- Population Apoptotic (%) [10]: 37%
- Population Fragmented Nuclei (%) [10]: 10%
- Population Healthy Nuclei (%) [10]: 84%
- Population Hoechst High Intensity Objects (%) [10]: 3%
- Population Membrane Permeable-Phenotype (%) [10]: 1%
- Population Mitochondria Different-Phenotype (%) [10]: 13%
- Population Mitotic Cells (%) [10]: 62%
- Population Normal (%) [10]: 96%
- Population Pyknosed Nuclei (%) [10]: 4%
- Population Tubulin-Different-Phenotype (%) [10]: 6%
- Total Cell Count [10]: 837
- Population Apoptotic (%) [11]: 43%
- Population Fragmented Nuclei (%) [11]: 16%
- Population Healthy Nuclei (%) [11]: 74%
- Population Hoechst High Intensity Objects (%) [11]: 6%
- Population Membrane Permeable-Phenotype (%) [11]: 0%
- Population Mitochondria Different-Phenotype (%) [11]: 46%
- Population Mitotic Cells (%) [11]: 56%
- Population Normal (%) [11]: 93%
- Population Pyknosed Nuclei (%) [11]: 9%
- Population Tubulin-Different-Phenotype (%) [11]: 29%
- Total Cell Count [11]: 674
- Population Apoptotic (%) [12]: 33%
- Population Fragmented Nuclei (%) [12]: 13%
- Population Healthy Nuclei (%) [12]: 78%
- Population Hoechst High Intensity Objects (%) [12]: 4%
- Population Membrane Permeable-Phenotype (%) [12]: 1%
- Population Mitochondria Different-Phenotype (%) [12]: 43%
- Population Mitotic Cells (%) [12]: 66%
- Population Normal (%) [12]: 95%
- Population Pyknosed Nuclei (%) [12]: 7%
- Population Tubulin-Different-Phenotype (%) [12]: 25%
- Total Cell Count [12]: 644

— ChEMBL document CHEMBL5058577, “EUbOPEN Chemogenomics Library 2 (Multiplex)” (2022)
